Measured values: PMC8800165 (Antiviral Research, 2022)
Several values for one entry are separate records, joined by “and”; a condition that tells them apart may be missing. Identical values can stand only once. Like-named read-outs stand apart in the source and are kept apart here.

What was measured:
SARS-CoV-2 RdRp [1] = target: T1, SARS-CoV-2 RdRp (Severe acute respiratory syndrome coronavirus 2, UniProt P0DTD1); assay: CoV-Gluc plus- and minus-strand RNA by real-time qRT-PCR; assay type: cell-based; details: HEK293T, 2 μM or 10 μM, 24 h
HCoV-NL63 = assay: anti-coronavirus CPE inhibition assay; assay type: cell-based; details: read-out: EC50 HCoV-NL63 (CPE inhibition); LLC-MK2, MOI 0.01, 5 days, MTS
In short: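 LLC-MK2 cells (DMEM, 10% heat-inactivated FBS) seeded at 2 × 10^4/well for 24 h. Infected with HCoV-NL63 strain Amsterdam I at MOI 0.01 in 2% FBS medium; test compound in two-fold dilutions (0.195–50 μM) given 1 h post-infection. Incubated 5 days at 33 °C; MTS 3 h at 37 °C, A490. Means ± SD, three independent experiments.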

[2] = target: SARS-CoV-2 RdRp in the presence of nsp14 and nsp10 (Severe acute respiratory syndrome coronavirus 2, UniProt P0DTD1); assay: cell-based CoV-RdRp-Gluc system with nsp10/nsp14 proofreading function; details: EC50 with nsp14/nsp10 over EC50 without
HCoV-OC43 = assay: anti-coronavirus CPE inhibition assay; assay type: cell-based; details: read-out: EC50 HCoV-OC43 (CPE inhibition)
In short: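 HCT-8 cells (DMEM, 10% heat-inactivated FBS) seeded at 2 × 10^4/well for 24 h. Infected with HCoV-OC43 strain VR-1558 at MOI 0.1 in 2% FBS medium; two-fold serial dilutions of test compound (0.195–50 μM) added 1 h post-infection. Incubated 5 days at 33 °C, then MTS 3 h at 37 °C, A490. Means ± SD, three independent experiments.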

SARS-CoV-2 RdRp [3] = target: T1, SARS-CoV-2 RdRp; assay: Bio layer interferometry binding assay; details: data not shown
SARS-CoV-2 RdRp [4] = target: T1, SARS-CoV-2 RdRp; details: for inhibition ratio against SARS-CoV-2 RdRp: 10 μM, library screen; for TI (CC50/EC50): CC50 HEK293T / RdRp EC50
LLC-MK2 cells = assay: toxicity after incubation for 5 days in LLC-MK2 cells; assay type: cell-based; details: read-out: Toxicity CC50 LLC-MK2
HEK293T cells = assay: cell toxicity assay, CCK-8 kit; assay type: cell-based; details: HEK293T, 24 h, CCK-8
In short: (§1)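 HEK293T cells (DMEM, 10% FBS) seeded one day before treatment. Test compound added in […] for 24 h. CCK-8 (WST-8) reagent then added for 60 min at 37 °C, 5% CO2, and A450 read. CC50 derived from viability relative to DMSO-treated cells.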

HCT-8 cells = assay: toxicity after incubation for 5 days in HCT-8 cells; assay type: cell-based; details: read-out: Toxicity CC50 HCT-8; incubation for 5 days
[5] = cell toxicity assay, CCK-8 kit; assay type: cell-based; details: human, HEK293T cells
In short: as §1

[6] = toxicity after incubation for 5 days in HCT-8 cells; assay type: cell-based; details: human, HCT-8 cells
[7] = Betacoronavirus 1, OC43, HCT-8, 120 h

Row | Structure (SMILES) | levels of plus-strand and minus-strand Gluc RNA (SARS-CoV-2 RdRp [1]) | EC50 (HCoV-NL63) [µM] | Ratio (12 + 14/12) [2] | EC50 (HCoV-OC43; HCT-8, MOI 0.1, 5 days, MTS) [µM] | binding activity upon SARS-CoV-2 RdRp (SARS-CoV-2 RdRp [3]) | inhibition ratio against SARS-CoV-2 RdRp (SARS-CoV-2 RdRp [4]) | TI (CC50/EC50) (SARS-CoV-2 RdRp [4]) | CC50 (LLC-MK2 cells) [µM] | CC50 (HEK293T cells) [µM] | CC50 (HCT-8 cells) [µM] | EC50 (HCoV-OC43; [7]) [µM] | CC50 at 24 h [5] [µM] | CC50 at 5 days [6] [µM]
1 | Nc1ncnc2c1c(I)cn2[C@@H]1O[C@H](CO)[C@@H](O)[C@H]1O [5-Iodotubercidin] | even better than the Remdesivir | 3.62 | 1.89 | 1.56 | did not detect the binding activity | 85.69% and > 75% | 79.28 | 45.6 ± 5.15 | 59.5 | 46.9 ± 2.37 | – | – | –
2 | Nc1nc2c(ncn2[C@H]2C[C@H](O)[C@@H](CO)O2)c(=S)[nH]1 [6-Thio-dG, 6-Thio-20-Deoxyguanosine] | – | 9.53 | 8.04 | 6.5 | – | 75.19% and > 75% | – | 68 ± 7.03 | > 100 | 63 ± 3.52 | – | – | –
3 | Nc1nc(F)nc2c1ncn2[C@@H]1O[C@H](COP(=O)(O)O)[C@@H](O)[C@@H]1O [Fludarabine Phosphate] | – | – | 7.19 | – | – | 89.78% and > 75% | 70.15 | – | – | – | 3.11 | 65.2 | 37.5 ± 1.62
4 | Nc1nc(F)nc2c1ncn2[C@@H]1O[C@H](CO)[C@@H](O)[C@@H]1O [Fludarabine] | – | – | 11.53 | – | – | 88.71% and > 75% | 50.58 | – | – | – | 4.56 | 53.6 | 40.4 ± 8.16
5 | CCC(CC)COC(=O)[C@H](C)N[P@](=O)(OC[C@H]1O[C@@](C#N)(c2ccc3c(N)ncnn23)[C@H](O)[C@@H]1O)Oc1ccccc1 [Remdesivir] | – | – | – | – | – | – | >93.46 | – | – | – | – | > 100 | –
